In ChEMBL document CHEMBL4000255, “Discovery and Assessment of Atropisomers of (±)-Lesinurad” (ACS Med Chem Lett, 2017):
Values joined by “and” are separate entries in the source; they are usually repeats but may differ in a detail not shown here. Equal entries are not always repeated.

How the values were obtained:
Cytochrome P450 2C9 [1] = biological target: T1, Cytochrome P450 2C9 (Homo sapiens, UniProt P11712); assay: (§1) Drug metabolism in human liver microsomes assessed as CYP2C9-mediated metabolism by measuring parent compound remaining at 250 pmol/ml after 60 mins in presence of NADPH by LC-MS/MS analysis; format: ADME; settings: microsomes, 1 h
CYP2C9 [2] = biological target: T2, CYP2C9 (Homo sapiens, UniProt P11712); assay: as §1; format: ADME; settings: liver microsomes, read-out: Stability
Cytochrome P450 2C9 [3] = biological target: T1, Cytochrome P450 2C9; assay: Drug metabolism in human liver microsomes assessed as CYP2C9-mediated mono-oxidative metabolite formation at 250 pmol/ml preincubated for 10 mins followed by NADPH addition measured after 10 mins by LC-MS/MS analysis; format: ADME; settings: 0.25 µM
Cytochrome P450 2C19 = Cytochrome P450 2C19 (Homo sapiens, UniProt P33261); assay: Inhibition of CYP2C19 (unknown origin); format: ADME
Cytochrome P450 2D6 = Cytochrome P450 2D6 (Homo sapiens, UniProt P10635); assay: Inhibition of CYP2D6 (unknown origin); format: ADME
Cytochrome P450 1A2 = biological target: T3, Cytochrome P450 1A2 (Homo sapiens, UniProt P05177); assay: Inhibition of CYP1A2 (unknown origin); format: ADME
T3 sequence (P05177 whole entry): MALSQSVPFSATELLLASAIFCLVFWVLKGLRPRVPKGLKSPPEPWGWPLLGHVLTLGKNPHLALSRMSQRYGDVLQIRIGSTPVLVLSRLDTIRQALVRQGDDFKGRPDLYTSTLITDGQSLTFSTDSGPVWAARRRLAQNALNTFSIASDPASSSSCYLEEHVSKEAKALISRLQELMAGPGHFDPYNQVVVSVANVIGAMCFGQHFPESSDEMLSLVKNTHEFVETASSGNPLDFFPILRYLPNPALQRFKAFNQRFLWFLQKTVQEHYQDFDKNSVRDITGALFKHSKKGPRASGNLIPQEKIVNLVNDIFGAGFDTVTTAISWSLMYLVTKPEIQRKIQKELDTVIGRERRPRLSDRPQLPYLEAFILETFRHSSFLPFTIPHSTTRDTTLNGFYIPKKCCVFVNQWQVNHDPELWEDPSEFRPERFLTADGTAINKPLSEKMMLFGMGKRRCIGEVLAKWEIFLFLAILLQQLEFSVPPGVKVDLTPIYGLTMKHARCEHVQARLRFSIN

Plasma [4] = assay: Drug metabolism in Sprague-Dawley rat plasma assessed as (-)-Lesinurad formation at 2 mg/kg, iv administered as single bolus dose by LC-MS/MS analysis; format: ADME, organism-based; settings: in vivo
[5] = Drug level in cynomolgus monkey urine at 10 mg/kg, po administered as single dose via gavage measured at 24 hrs post dose by LC-MS/MS analysis; format: ADME, organism-based, Macaca fascicularis; settings: in vivo, read-out: Drug uptake
Method in brief: (§2)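 Male cynomolgus monkeys received a single 2 mg/kg IV or 10 mg/kg PO dose. Plasma and urine were collected over time periods, and the two atropisomers were quantified separately. Urine values are the mean concentration over 0-24 h. Data are mean±SD, n=3.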

[6] = Drug metabolism in cynomolgus monkey assessed as (-)-Lesinurad level in urine at 10 mg/kg, po administered as single dose via gavage measured at 24 hrs post dose by LC-MS/MS analysis; format: ADME, organism-based, Macaca fascicularis; settings: in vivo, read-out: Drug metabolism; method in brief: as §2
Plasma [7] = assay: Stability in human plasma at 37 degC up to 2 hrs; format: ADME, cell-free
[8] = Drug metabolism in cynomolgus monkey assessed as (+)-Lesinurad level in urine at 10 mg/kg, po administered as single dose via gavage measured at 24 hrs post dose by LC-MS/MS analysis; format: ADME, organism-based, Macaca fascicularis; settings: in vivo, read-out: Drug metabolism; method in brief: as §2
[9] = Apparent plasma clearance in cynomolgus monkey at 2 mg/kg, iv administered as single bolus dose by LC-MS/MS analysis; format: ADME, organism-based, Macaca fascicularis; settings: read-out: CL(app); method in brief: as §2
[10] = Stability of the compound in DMSO at 80 degC for 4 days; format: physicochemical; settings: 96 h
[11] = biological target: Voltage-gated inwardly rectifying potassium channel KCNH2 (Homo sapiens, UniProt Q12809); assay: Inhibition of human ERG
Plasma [12] = assay: Drug metabolism in Sprague-Dawley rat plasma assessed as (-)-Lesinurad formation at 10 mg/kg, po administered as single dose via gavage by LC-MS/MS analysis; format: ADME, organism-based; settings: in vivo
[13] = Drug recovery in cynomolgus monkey urine at 2 mg/kg, iv administered as single bolus dose measured at 24 hrs post dose by LC-MS/MS analysis; format: ADME, organism-based, Macaca fascicularis; settings: read-out: Drug recovery; method in brief: as §2
Cytochrome P450 2C9 [14] = biological target: T1, Cytochrome P450 2C9; assay: (§3) Drug metabolism in human liver microsomes assessed as CYP2C9-mediated metabolism by measuring compound half life at 250 pmol/ml preincubated for 10 mins followed by NADPH addition measured after 10 mins by LC-MS/MS analysis; format: ADME; settings: microsomes, 10 min
CYP2C9 [15] = biological target: T2, CYP2C9; assay: as §3; format: ADME; settings: liver microsomes
[16] = Drug recovery in cynomolgus monkey urine at 10 mg/kg, po administered as single dose via gavage measured at 24 hrs post dose by LC-MS/MS analysis; format: ADME, organism-based, Macaca fascicularis; settings: read-out: Drug recovery; method in brief: as §2
[17] = Drug metabolism in cynomolgus monkey assessed as (-)-Lesinurad level in urine at 2 mg/kg, iv administered as single bolus dose measured at 24 hrs post dose by LC-MS/MS analysis; format: ADME, organism-based, Macaca fascicularis; settings: in vivo; method in brief: as §2
[18] = Stability of the compound in solid state assessed as racemization after 80 days; format: physicochemical; settings: 1920 h
[19] = Stability of the compound in ethanol at 37 degC for 4 days; format: physicochemical; settings: 96 h
Plasma [20] = assay: Drug metabolism in Sprague-Dawley rat plasma assessed as (+)-Lesinurad formation at 10 mg/kg, po administered as single dose via gavage by LC-MS/MS analysis; format: ADME, organism-based; settings: in vivo
Cynomolgus monkey [21] = assay: (§4) AUC (0 to infinity) in cynomolgus monkey at 2 mg/kg, iv administered as single bolus dose by LC-MS/MS analysis; format: ADME, organism-based, Macaca fascicularis; parameters: dose 2 mg/kg, time infinity, route intravenous; settings: in vivo
[22] = as §4; format: ADME, organism-based, Macaca fascicularis; parameters: dose 2 mg/kg, time infinity, route intravenous; settings: in vivo
[23] = Stability of the compound in solid state assessed as compound purity after 80 days; format: physicochemical; settings: 1920 h
Cytochrome P450 3A4 = Cytochrome P450 3A4 (Homo sapiens, UniProt P08684); assay: Inhibition of CYP3A4 (unknown origin); format: ADME
Plasma [24] = assay: Drug metabolism in Sprague-Dawley rat plasma assessed as (+)-Lesinurad formation at 2 mg/kg, iv administered as single bolus dose by LC-MS/MS analysis; format: ADME, organism-based; settings: in vivo
Plasma [25] = assay: Stability in Sprague-Dawley rat plasma at 37 degC up to 2 hrs; format: ADME, cell-free
Cynomolgus monkey [26] = assay: AUC (0 to infinity) in cynomolgus monkey at 10 mg/kg, po administered as single dose via gavage by LC-MS/MS analysis; format: ADME, organism-based, Macaca fascicularis; parameters: dose 10 mg/kg, route oral, time infinity; settings: in vivo
[27] = Drug level in cynomolgus monkey urine at 2 mg/kg, iv administered as single bolus dose measured at 24 hrs post dose by LC-MS/MS analysis; format: ADME, organism-based, Macaca fascicularis; settings: read-out: Drug uptake; method in brief: as §2
Cytochrome P450 2C9 [28] = biological target: T1, Cytochrome P450 2C9; assay: (§5) Drug metabolism in human liver microsomes assessed as CYP2C9-mediated metabolism by measuring parent compound remaining at 250 pmol/ml after 60 mins in absence of NADPH by LC-MS/MS analysis; format: ADME; settings: microsomes, 1 h
CYP2C9 [29] = biological target: T2, CYP2C9; assay: as §5; format: ADME; settings: liver microsomes, read-out: Stability
[30] = Apparent permeability from apical to basolateral side in MDCK cells expressing MDR1; format: ADME, cell-based, Canis lupus familiaris; settings: dog
Cytochrome P450 2C9 [31] = biological target: T1, Cytochrome P450 2C9; assay: Drug metabolism in human liver microsomes assessed as CYP2C9-mediated metabolism by measuring compound intrinsic clearance at 250 pmol/ml preincubated for 10 mins followed by NADPH addition measured after 10 mins by LC-MS/MS analysis; format: ADME
[32] = Apparent permeability from basolateral to apical side in MDCK cells expressing MDR1; format: ADME, cell-based, Canis lupus familiaris; settings: dog
Cytochrome P450 2C9 [33] = biological target: T1, Cytochrome P450 2C9; assay: Inhibition of CYP2C9 (unknown origin); format: ADME
[34] = Drug metabolism in cynomolgus monkey assessed as (+)-Lesinurad level in urine at 2 mg/kg, iv administered as single bolus dose measured at 24 hrs post dose by LC-MS/MS analysis; format: ADME, organism-based, Macaca fascicularis; settings: in vivo, read-out: Drug metabolism; method in brief: as §2
CYP2C9 [35] = biological target: T2, CYP2C9; assay: Drug metabolism in human liver microsomes assessed as CYP2C9-mediated metabolism by measuring parent compound remaining at 10 pmol/ml after 60 mins in presence of NADPH by LC-MS/MS analysis; format: ADME; settings: read-out: Stability
Cytochrome P450 2C9 [36] = biological target: T1, Cytochrome P450 2C9; assay: Drug metabolism in human liver microsomes assessed as CYP2C9-mediated metabolism by measuring compound intrinsic clearance at 10 pmol/ml preincubated for 10 mins followed by NADPH addition measured after 10 mins by LC-MS/MS analysis; format: ADME
CYP2C9 [37] = biological target: T2, CYP2C9; assay: Drug metabolism in human liver microsomes assessed as CYP2C9-mediated metabolism by measuring parent compound remaining at 10 pmol/ml after 60 mins in absence of NADPH by LC-MS/MS analysis; format: ADME; settings: read-out: Stability
CYP2C9 [38] = biological target: T2, CYP2C9; assay: Drug metabolism in human liver microsomes assessed as CYP2C9-mediated metabolism by measuring compound half life at 10 pmol/ml preincubated for 10 mins followed by NADPH addition measured after 10 mins by LC-MS/MS analysis; format: ADME

Sequence of Cytochrome P450 3A4 (P08684 whole entry): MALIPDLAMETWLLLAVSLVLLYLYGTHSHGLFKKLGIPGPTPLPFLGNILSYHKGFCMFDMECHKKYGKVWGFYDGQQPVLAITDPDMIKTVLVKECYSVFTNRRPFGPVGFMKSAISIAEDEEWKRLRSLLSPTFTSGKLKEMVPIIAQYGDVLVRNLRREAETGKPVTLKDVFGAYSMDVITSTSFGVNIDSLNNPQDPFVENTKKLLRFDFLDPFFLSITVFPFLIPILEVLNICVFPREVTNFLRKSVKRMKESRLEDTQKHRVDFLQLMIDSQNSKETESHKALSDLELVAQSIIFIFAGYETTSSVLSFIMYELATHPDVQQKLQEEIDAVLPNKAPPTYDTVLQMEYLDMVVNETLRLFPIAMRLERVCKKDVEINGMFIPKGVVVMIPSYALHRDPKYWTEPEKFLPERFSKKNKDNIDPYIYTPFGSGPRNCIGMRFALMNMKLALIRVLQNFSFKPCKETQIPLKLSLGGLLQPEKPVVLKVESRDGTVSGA
Sequence of Cytochrome P450 2D6 (P10635 whole entry): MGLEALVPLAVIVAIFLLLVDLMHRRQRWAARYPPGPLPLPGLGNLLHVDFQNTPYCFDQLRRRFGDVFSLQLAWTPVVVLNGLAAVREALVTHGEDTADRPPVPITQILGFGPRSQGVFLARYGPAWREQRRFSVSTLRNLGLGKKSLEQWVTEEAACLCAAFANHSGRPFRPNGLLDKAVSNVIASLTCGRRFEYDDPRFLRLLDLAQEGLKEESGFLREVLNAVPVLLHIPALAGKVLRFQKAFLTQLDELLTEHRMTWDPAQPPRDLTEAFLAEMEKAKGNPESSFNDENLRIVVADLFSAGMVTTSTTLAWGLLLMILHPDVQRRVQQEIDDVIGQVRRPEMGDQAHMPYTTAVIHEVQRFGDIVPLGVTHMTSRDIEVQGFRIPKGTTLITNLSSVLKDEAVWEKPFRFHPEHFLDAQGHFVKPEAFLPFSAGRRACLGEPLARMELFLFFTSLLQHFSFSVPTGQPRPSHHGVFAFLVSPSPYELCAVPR
Sequence of Cytochrome P450 2C19 (P33261 whole entry): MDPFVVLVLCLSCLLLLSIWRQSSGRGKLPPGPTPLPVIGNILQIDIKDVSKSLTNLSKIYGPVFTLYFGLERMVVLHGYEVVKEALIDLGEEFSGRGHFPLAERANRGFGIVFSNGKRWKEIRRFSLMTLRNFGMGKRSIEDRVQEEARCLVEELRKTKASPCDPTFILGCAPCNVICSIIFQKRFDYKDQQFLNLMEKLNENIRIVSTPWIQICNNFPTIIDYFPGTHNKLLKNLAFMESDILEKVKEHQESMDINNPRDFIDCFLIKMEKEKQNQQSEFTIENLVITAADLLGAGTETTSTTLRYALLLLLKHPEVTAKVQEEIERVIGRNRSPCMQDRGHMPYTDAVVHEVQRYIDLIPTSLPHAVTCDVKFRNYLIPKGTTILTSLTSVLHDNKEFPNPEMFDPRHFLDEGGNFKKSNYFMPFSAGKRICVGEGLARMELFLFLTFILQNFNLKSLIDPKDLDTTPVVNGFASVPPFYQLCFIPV
T1 sequence (P11712 whole entry): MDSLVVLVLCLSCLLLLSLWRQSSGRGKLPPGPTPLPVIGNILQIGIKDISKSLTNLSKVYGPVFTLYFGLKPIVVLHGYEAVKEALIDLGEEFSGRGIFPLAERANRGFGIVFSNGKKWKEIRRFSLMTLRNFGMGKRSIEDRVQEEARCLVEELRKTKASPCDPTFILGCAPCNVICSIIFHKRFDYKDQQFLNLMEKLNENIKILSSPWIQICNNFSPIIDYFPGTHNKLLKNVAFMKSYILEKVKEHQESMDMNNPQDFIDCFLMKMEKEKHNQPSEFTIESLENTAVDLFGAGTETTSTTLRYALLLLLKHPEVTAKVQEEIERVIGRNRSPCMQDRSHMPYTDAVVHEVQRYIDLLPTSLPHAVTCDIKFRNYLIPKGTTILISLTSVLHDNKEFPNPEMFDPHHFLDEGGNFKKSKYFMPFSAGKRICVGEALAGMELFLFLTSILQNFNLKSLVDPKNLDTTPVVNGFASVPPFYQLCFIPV
T2 sequence (P11712 whole entry): as above
Sequence of Voltage-gated inwardly rectifying potassium channel KCNH2 (Q12809 whole entry): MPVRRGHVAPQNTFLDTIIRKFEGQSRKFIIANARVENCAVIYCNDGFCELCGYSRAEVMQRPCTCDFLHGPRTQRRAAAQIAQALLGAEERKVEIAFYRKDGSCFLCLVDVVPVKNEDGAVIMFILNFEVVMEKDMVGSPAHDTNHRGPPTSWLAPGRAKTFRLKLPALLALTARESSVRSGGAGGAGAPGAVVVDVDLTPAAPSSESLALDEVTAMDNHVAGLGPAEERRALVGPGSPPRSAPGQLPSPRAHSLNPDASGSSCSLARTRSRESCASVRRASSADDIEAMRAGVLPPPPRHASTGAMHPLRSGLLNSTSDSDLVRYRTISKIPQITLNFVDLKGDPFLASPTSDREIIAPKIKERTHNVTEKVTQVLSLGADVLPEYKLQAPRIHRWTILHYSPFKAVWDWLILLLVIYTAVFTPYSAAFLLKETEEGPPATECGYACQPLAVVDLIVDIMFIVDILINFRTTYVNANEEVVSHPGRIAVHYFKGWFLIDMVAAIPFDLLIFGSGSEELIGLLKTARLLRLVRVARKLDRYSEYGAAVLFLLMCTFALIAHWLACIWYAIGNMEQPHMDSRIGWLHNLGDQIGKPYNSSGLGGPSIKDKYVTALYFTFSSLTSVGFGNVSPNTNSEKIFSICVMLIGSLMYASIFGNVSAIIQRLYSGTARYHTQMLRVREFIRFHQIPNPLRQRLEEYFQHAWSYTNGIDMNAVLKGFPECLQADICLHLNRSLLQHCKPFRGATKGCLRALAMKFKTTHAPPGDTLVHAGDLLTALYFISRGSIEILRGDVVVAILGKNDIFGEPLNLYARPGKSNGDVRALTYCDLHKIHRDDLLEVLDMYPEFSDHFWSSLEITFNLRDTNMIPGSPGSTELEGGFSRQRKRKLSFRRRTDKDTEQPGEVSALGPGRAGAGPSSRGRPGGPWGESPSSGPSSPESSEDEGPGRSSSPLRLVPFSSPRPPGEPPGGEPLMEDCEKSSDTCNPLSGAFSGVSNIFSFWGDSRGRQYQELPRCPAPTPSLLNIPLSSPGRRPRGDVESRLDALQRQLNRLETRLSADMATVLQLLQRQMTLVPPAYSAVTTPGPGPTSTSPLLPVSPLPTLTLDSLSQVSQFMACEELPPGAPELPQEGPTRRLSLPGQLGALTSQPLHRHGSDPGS

Structure (SMILES): O=C(O)CSc1nnc(Br)n1-c1ccc(C2CC2)c2ccccc12 [LESINURAD]
- Stability (Cytochrome P450 2C9 [1]): 74.9%
- remaining at 1 h, 250 pmol/ml (CYP2C9 [2]): 61.8%
- Drug metabolism (Cytochrome P450 2C9 [3]): Metabolite_Detected
- IC50 (Cytochrome P450 2C19): 61.7 µM and 10.6 µM and 10.8 µM
- IC50 (Cytochrome P450 2D6): 32.6 µM and 92.1 µM and > 100 µM
- IC50 (Cytochrome P450 1A2): 17.3 µM and 39.3 µM and 21.9 µM
- Drug metabolism (Plasma [4]): Metabolite_Notdetected
- concentration [5]: 120 µM and 47.8 µM
- concentration [6]: 153 µM
- Stability (Plasma [7]): Stable
- concentration [8]: 38 µM
- clearance [9]: 3.3 mL/min/kg
- Stability [10]: Stable
- IC50 [11]: > 30 µM
- Drug metabolism (Plasma [12]): Metabolite_Notdetected
- dose excreted at 24 h [13]: 20%
- t1/2 (Cytochrome P450 2C9 [14]): > 2.42 h
- half-life at 250 pmol/ml (CYP2C9 [15]): 1.5 h
- dose excreted at 24 h [16]: 20%
- Drug metabolism [17]: 5.4 µM
- Stability [18]: Stable
- Stability [19]: Stable
- Drug metabolism (Plasma [20]): Metabolite_Notdetected
- AUC (Cynomolgus monkey [21]): 19.2 µM·h
- AUC(0-inf) [22]: 26.7 µM·h
- Stability [23]: Stable
- IC50 (Cytochrome P450 3A4): 74.4 µM and 32.4 µM and 31 µM
- Drug metabolism (Plasma [24]): Metabolite_Notdetected
- Stability (Plasma [25]): Stable
- AUC (Cynomolgus monkey [26]): 83.9 µM·h and 37.3 µM·h
- concentration ([27]; in vivo, 24 h): 15.7 µM
- concentration at 24 h ([27]; urine): 16.3 µM
- Stability (Cytochrome P450 2C9 [28]): 108.9%
- remaining at 1 h, 250 pmol/ml (CYP2C9 [29]): 110%
- Papp A→B ([30]; MDCK-MDR1): 1.34 ×10⁻⁶ cm/s
- Papp ([30]; mdck): 1.29 ucm/s and 1.26 ucm/s
- CLH (Cytochrome P450 2C9 [31]): 0.04 µL/min/pmol and < 0.02 µL/min/pmol
- Papp B→A ([32]; MDCK-MDR1): 1.98 ×10⁻⁶ cm/s
- Papp ([32]; mdck): 1.84 ucm/s and 1.62 ucm/s
- IC50 (Cytochrome P450 2C9 [33]): > 100 µM and 78.7 µM and 31.2 µM
- concentration [34]: 2.8 µM

Structure (SMILES): O=C(O)Cc1ccccc1Nc1c(Cl)cccc1Cl [DICLOFENAC]
- remaining at 1 h, 10 pmol/ml (CYP2C9 [35]): 3.3%
- CLint (Cytochrome P450 2C9 [36]): 5.6 µL/min/pmol
- remaining at 1 h, 10 pmol/ml (CYP2C9 [37]): 112%
- half-life at 10 pmol/ml (CYP2C9 [38]): 0.205 h
